Laboratory results taken from ChEMBL document CHEMBL1145965, “4-Substituted 4-hydroxycyclohexa-2,5-dien-1-ones with selective activities against colon and renal cancer cell lines” (J Med Chem, 2003).

Key:
[1] = system: Panel NCI-60 (60 carcinoma cell lines); experiment: In vitro mean growth inhibitory activity against 60-cell panel; format: functional; settings: Homo sapiens
[2] = system: Panel NCI-60 (60 carcinoma cell lines); experiment: In vitro mean growth lethal concentration against 60-cell panel; format: functional; settings: Homo sapiens, read-out: Mean LC50
[3] = system: Panel NCI-60 (60 carcinoma cell lines); experiment: In vitro mean growth lethal concentration in colon subpanel against 60-cell panel; format: functional; settings: Homo sapiens, read-out: Mean LC50
[4] = system: Panel NCI-60 (60 carcinoma cell lines); experiment: In vitro mean growth lethal concentration in renal subpanel against 60-cell panel; format: functional; settings: Homo sapiens, read-out: Mean LC50
ACHN = experiment: In vitro lethal concentration against most sensitive ACHN cell line; format: functional; settings: Homo sapiens, read-out: LC50 (the source's name)
HCT-116 [5] = experiment: In vitro lethal concentration against most sensitive colon HCT116 cell line; format: functional; settings: Homo sapiens, read-out: LC50 (the source's name)
SW-620 = experiment: In vitro lethal concentration against least sensitive colon SW-620 cell line; format: functional; settings: Homo sapiens, read-out: LC50 (the source's name)
HCT-116 [6] = experiment: Inhibitory activity against HCT116 colon cancer cell line; format: functional, cell-based; settings: Homo sapiens
Summary of the method: (§1)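 Cells grown in RPMI 1640 with 2 mM L-glutamine and 10% fetal calf serum, 37 °C, 5% CO2. Seeded at 5 × 10³ per well, 24 h adherence, then drug 0.1 nM–100 μM final (n = 8; DMSO stocks, dilutions in medium) for 72 h.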

HT-29 = experiment: Inhibitory activity against HT-29 colon cancer cell line; format: functional, cell-based; settings: Homo sapiens; summary of the method: as §1
MCF7 = experiment: Inhibitory activity against MCF-7 mammary carcinoma cell line; format: functional, cell-based; settings: Homo sapiens; summary of the method: as §1
MDA-MB-468 = experiment: Inhibitory activity against MDA-468 mammary carcinoma cell line; format: functional, cell-based; settings: Homo sapiens; summary of the method: as §1
A549 = experiment: Inhibitory activity against A549 lung adenocarcinoma cell line; format: functional, cell-based; settings: Homo sapiens; summary of the method: as §1

For `O=C1C=CC(O)(c2ccccc2)C=C1`, the GI50 [1] was 2.29 µM, the CC50 [2] was 21.9 µM and the CC50 [3] was 10.6 µM. It also gave a CC50 [4] of 16.7 µM, a CC50 (ACHN) of 5.5 µM and a CC50 (HCT-116 [5]) of 6.31 µM. For the same compound, the CC50 (SW-620) was 51.3 µM, the IC50 (HCT-116 [6]) was 2.22 µM and the IC50 (HT-29) was 3.63 µM.
`COc1ccc2nc(C3(OC)C=CC(=NS(=O)(=O)c4ccc(C)cc4)C=C3)sc2c1` (stereo unspecified) showed a GI50 [1] of 1.91 µM, a CC50 [2] of 18.6 µM and a CC50 [3] of 13.2 µM. The CC50 [4] was 11.2 µM, the CC50 (ACHN) was 8.32 µM and the CC50 (HCT-116 [5]) was 5.01 µM. It also gave a CC50 (SW-620) of 77.6 µM.
`COC1(c2nc3ccc(F)cc3s2)C=CC(=NS(=O)(=O)c2ccc(C)cc2)C=C1` (stereo unspecified) was tested, and the GI50 [1] was 1.74 µM, the CC50 [2] was 30.2 µM and the CC50 [3] was 25.6 µM. For the same compound, the CC50 [4] was 19.1 µM, the CC50 (ACHN) was > 100 µM and the CC50 (HCT-116 [5]) was 5.25 µM. The CC50 (SW-620) was > 100 µM.
`O=C1/C(=C\c2ccccc2)CC(O)(c2nc3ccccc3s2)C/C1=C/c1ccccc1` (stereo unspecified) was tested, and the GI50 [1] was 2.69 µM, the CC50 [2] was 47.9 µM and the CC50 [3] was 17.4 µM. The CC50 [4] was 37.2 µM, the CC50 (ACHN) was 30.9 µM and the CC50 (HCT-116 [5]) was 5.37 µM. The CC50 (SW-620) was > 100 µM.
Compound `O=C1C=CC(O)(c2cnc3ccccc3c2)C=C1` has a GI50 [1] of 1.07 µM, a CC50 [2] of 15.8 µM and a CC50 [3] of 15.8 µM. For the same compound, the CC50 [4] was 9.66 µM, the CC50 (ACHN) was 15.1 µM and the CC50 (HCT-116 [5]) was 4.26 µM. For the same compound, the CC50 (SW-620) was > 100 µM, the IC50 (HCT-116 [6]) was 0.72 µM and the IC50 (HT-29) was 0.97 µM. The IC50 (MCF7) was 0.77 µM and the IC50 (MDA-MB-468) was 1.7 µM.
In the case of `O=C1C=CC(O)(c2cc3ccccc3s2)c2ccccc21` (stereo unspecified), the GI50 [1] is reported as 2.29 µM, the CC50 [2] is reported as 70.8 µM and the CC50 [3] is reported as > 100 µM. For the same compound, the CC50 [4] was > 100 µM, the CC50 (ACHN) was > 100 µM and the CC50 (HCT-116 [5]) was > 100 µM. The CC50 (SW-620) was > 100 µM.
With `O=C1C=CC(O)(c2nc3ccccc3s2)C(Cl)=C1` (stereo unspecified) the GI50 [1] was 0.46 µM, the CC50 [2] was 6.31 µM and the CC50 [3] was 2.31 µM. It also gave a CC50 [4] of 1.8 µM, a CC50 (ACHN) of 0.58 µM and a CC50 (HCT-116 [5]) of 0.68 µM. For the same compound, the CC50 (SW-620) was > 100 µM.
`COC1(c2nc3ccc(C)cc3s2)C=CC(=NS(=O)(=O)c2ccc(C)cc2)C=C1` (stereo unspecified) showed a GI50 [1] of 1.2 µM, a CC50 [2] of 19.5 µM and a CC50 [3] of 9.92 µM. For the same compound, the CC50 [4] was 10.6 µM, the CC50 (ACHN) was 6.92 µM and the CC50 (HCT-116 [5]) was 1.78 µM. The CC50 (SW-620) was 95.5 µM.
Work on `O=C1C=CC(O)(c2nc3ccccc3o2)C=C1` yielded an IC50 (A549) of 2.33 µM, a GI50 [1] of 0.46 µM and a CC50 [2] of 7.08 µM. For the same compound, the CC50 [3] was 1.13 µM, the CC50 [4] was 1.64 µM and the CC50 (ACHN) was 4.9 µM. For the same compound, the CC50 (HCT-116 [5]) was 0.87 µM, the CC50 (SW-620) was > 100 µM and the IC50 (HCT-116 [6]) was 0.18 µM. For the same compound, the IC50 (HT-29) was 0.29 µM, the IC50 (MCF7) was 0.39 µM and the IC50 (MDA-MB-468) was 0.35 µM.
`O=C1C=CC(O)(c2cc3ccccc3o2)C=C1` gave an IC50 (A549) of 2.3 µM, a GI50 [1] of 0.52 µM and a CC50 [2] of 7.24 µM. It also gave a CC50 [3] of 3.66 µM, a CC50 [4] of 2.4 µM and a CC50 (ACHN) of 1 µM. For the same compound, the CC50 (HCT-116 [5]) was 0.6 µM, the CC50 (SW-620) was > 100 µM and the IC50 (HCT-116 [6]) was 0.16 µM. For the same compound, the IC50 (HT-29) was 0.42 µM.
With `O=C1C=CC(O)(c2nccs2)C=C1` the GI50 [1] was 1.35 µM, the CC50 [2] was 14.5 µM and the CC50 [3] was 14.5 µM. For the same compound, the CC50 [4] was 9.17 µM, the CC50 (ACHN) was 7.94 µM and the CC50 (HCT-116 [5]) was 4.9 µM. For the same compound, the CC50 (SW-620) was 26.3 µM, the IC50 (HCT-116 [6]) was 0.62 µM and the IC50 (HT-29) was 0.72 µM.
For `O=C1C=CC(O)(c2cc3ccccc3s2)C=C1`, the IC50 (A549) was 2.43 µM, the GI50 [1] was 0.25 µM and the CC50 [2] was 5.75 µM. It also gave a CC50 [3] of 1.69 µM, a CC50 [4] of 1.4 µM and a CC50 (ACHN) of 0.33 µM. The CC50 (HCT-116 [5]) was 0.6 µM, the CC50 (SW-620) was > 100 µM and the IC50 (HCT-116 [6]) was 0.17 µM. It also gave an IC50 (HT-29) of 0.55 µM.
Work on `O=C1C=CC(O)(c2cc3ccccc3o2)c2ccccc21` (stereo unspecified) yielded a GI50 [1] of 0.74 µM, a CC50 [2] of 7.76 µM and a CC50 [3] of 7.76 µM. It also gave a CC50 [4] of 6.48 µM, a CC50 (ACHN) of 5.75 µM and a CC50 (HCT-116 [5]) of 4.9 µM. The CC50 (SW-620) was 3.55 µM.
In the case of `O=C1CCC(O)(c2nc3ccccc3s2)CC1`, the GI50 [1] is reported as > 100 µM, the CC50 [2] is reported as > 100 µM and the CC50 [3] is reported as > 100 µM. For the same compound, the CC50 [4] was > 100 µM, the CC50 (ACHN) was > 100 µM and the CC50 (HCT-116 [5]) was > 100 µM. The CC50 (SW-620) was > 100 µM.
`O=C1C=CC(O)(c2cccc3ccccc23)C=C1` showed a GI50 [1] of 1.82 µM, a CC50 [2] of 25.7 µM and a CC50 [3] of 12.2 µM. The CC50 [4] was 17 µM, the CC50 (ACHN) was 13.2 µM and the CC50 (HCT-116 [5]) was 5.37 µM. For the same compound, the CC50 (SW-620) was > 100 µM, the IC50 (HCT-116 [6]) was 0.42 µM and the IC50 (HT-29) was 1.36 µM. The IC50 (MCF7) was 0.78 µM and the IC50 (MDA-MB-468) was 1.77 µM.
In the case of `O=C1C=CC(O)(c2cccs2)C=C1`, the GI50 [1] is reported as 1.78 µM, the CC50 [2] is reported as 30.9 µM and the CC50 [3] is reported as 32.5 µM. The CC50 [4] was 14.4 µM, the CC50 (ACHN) was 35.5 µM and the CC50 (HCT-116 [5]) was 5.89 µM. The CC50 (SW-620) was > 100 µM, the IC50 (HCT-116 [6]) was 0.66 µM and the IC50 (HT-29) was 1.25 µM. The IC50 (MCF7) was 0.57 µM and the IC50 (MDA-MB-468) was 0.72 µM.
With `O=C1C=CC(O)(c2ccccn2)C=C1` the GI50 [1] was 1.91 µM, the CC50 [2] was 20.4 µM and the CC50 [3] was 6.9 µM. The CC50 [4] was 11.3 µM, the CC50 (ACHN) was 8.91 µM and the CC50 (HCT-116 [5]) was 5.24 µM. The CC50 (SW-620) was > 100 µM, the IC50 (HCT-116 [6]) was 0.55 µM and the IC50 (HT-29) was 0.46 µM. For the same compound, the IC50 (MCF7) was 0.72 µM and the IC50 (MDA-MB-468) was 1.5 µM.
In the case of `COC1(c2nc3ccccc3s2)C=CC(=NS(=O)(=O)c2ccc(C)cc2)C=C1` (stereo unspecified), the GI50 [1] is reported as 15.5 µM, the CC50 [2] is reported as 83.2 µM and the CC50 [3] is reported as > 100 µM. For the same compound, the CC50 [4] was > 100 µM, the CC50 (ACHN) was > 100 µM and the CC50 (HCT-116 [5]) was 44.7 µM. The CC50 (SW-620) was > 100 µM.
`COC1(c2nc3c(F)cccc3s2)C=CC(=NS(=O)(=O)c2ccc(C)cc2)C=C1` (stereo unspecified) gave a GI50 [1] of 2.57 µM, a CC50 [2] of 27.5 µM and a CC50 [3] of 26.9 µM. The CC50 [4] was 14.4 µM, the CC50 (ACHN) was 7.59 µM and the CC50 (HCT-116 [5]) was 57.5 µM. It also gave a CC50 (SW-620) of 67.6 µM.
In the case of `O=C1C=CC(O)(c2ccc3ccccc3c2)C=C1`, the GI50 [1] is reported as 0.81 µM, the CC50 [2] is reported as 11.7 µM and the CC50 [3] is reported as 6.58 µM. The CC50 [4] was 4.68 µM, the CC50 (ACHN) was 7.76 µM and the CC50 (HCT-116 [5]) was 4.47 µM. The CC50 (SW-620) was > 100 µM, the IC50 (HCT-116 [6]) was 0.82 µM and the IC50 (HT-29) was 2.5 µM. It also gave an IC50 (MCF7) of 1.3 µM and an IC50 (MDA-MB-468) of 1.4 µM.
For `CC1=CC(O)(c2nc3ccccc3s2)C=C(C)C1=O`, the GI50 [1] was 38.2 µM, the CC50 [2] was > 100 µM and the CC50 [3] was > 100 µM. The CC50 [4] was > 100 µM, the CC50 (ACHN) was > 100 µM and the CC50 (HCT-116 [5]) was > 100 µM. The CC50 (SW-620) was > 100 µM.
For `Oc1ccc(-c2nc3ccccc3s2)cc1`, the GI50 [1] was 33.9 µM, the CC50 [2] was > 100 µM and the CC50 [3] was > 100 µM. For the same compound, the CC50 [4] was > 100 µM, the CC50 (ACHN) was > 100 µM and the CC50 (HCT-116 [5]) was > 100 µM. For the same compound, the CC50 (SW-620) was > 100 µM, the IC50 (MCF7) was 69.4 µM and the IC50 (MDA-MB-468) was 0.4 µM.
